Activity calls are given as the source filed them. The rule behind the calls is not given here.
What was measured:
[1] = Metabolic stability in ddY mouse brain assessed as compound remaining at 185 kBq after 60 mins by radio-TLC; assay type: ADME, tissue-based; conditions: read-out: Stability
Pancreas = test: Drug uptake in ddY mouse pancreas at 11.1 kBq, iv after 0.5 min by gamma counting; assay type: ADME, organism-based; conditions: in vivo
Outline: (§1)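 Male ddY mice (6 weeks, 30–35 g) were given about 11.1 kBq of [125I]tracer in 0.1 mL i.v. via the tail vein. At each time point the animals were killed and organs dissected, weighed and gamma-counted. Uptake is expressed as % injected dose per gram of tissue, mean ± SD, n = 5–6.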

Kidney = test: Drug uptake in ddY mouse kidney at 11.1 kBq, iv after 5 min by gamma counting; assay type: ADME, organism-based; conditions: in vivo; outline: as §1
Nucleic Acid = test: Ratio of drug level in brain to blood in ddY mouse at 11.1 kBq, iv after 0.5 min by gamma counting; assay type: ADME, organism-based
Spleen = test: Drug uptake in ddY mouse spleen at 11.1 kBq, iv after 180 min by gamma counting; assay type: ADME, organism-based; conditions: in vivo, 3 h; outline: as §1
Liver = test: Drug uptake in ddY mouse liver at 11.1 kBq, iv after 30 min by gamma counting; assay type: ADME, organism-based; conditions: in vivo, 0.5 h; outline: as §1
Mus musculus [2] = test: In vivo binding affinity to GlyT1 in ddY mouse brain hippocampus at 33.3 kBq, iv after 60 mins in presence of nonradioactive compound 2 mg/kg, iv administered 15 mins prior to compound administration relative to control; assay type: functional, organism-based; set-up: dose 2 mg/kg; conditions: tested as the 125I-labelled form
Outline: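 Male ddY mice (6 W, 30–35 g) were given [125I]5 (ca. 33.3 kBq, 0.1 mL) iv via tail vein. Blocker (2 mg/kg in 30% DMSO/saline) was given iv 15 min before the tracer. Mice were killed 30 or 60 min after injection and the brain regions were dissected and weighed. Gamma counting gave % dose/g, compared with control; n = 5–6.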

Mus musculus [3] = test: In vivo binding affinity to GlyT1 in ddY mouse brain medullary region at 200 kBq, iv after 60 mins by autoradiography relative to control; assay type: functional, organism-based; conditions: Medulla of organ, tested as the 125I-labelled form
Outline: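 Male ddY mice were injected iv with [125I]5 (200 kBq) and killed 60 min post-injection. For blocking, unlabeled blocker (2 mg/kg) was given iv 15 min before the tracer. Frozen brain sagittal sections (20 μm) were exposed to an imaging plate for 7 days. Regional radioactivity was read as PSL/mm² (n = 5) and compared with control by Kruskal–Wallis with Dunn's post-test.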

[4] = molecular target: T1, Sodium- and chloride-dependent glycine transporter 1 (Rattus norvegicus) (UniProt P28572); test: Binding affinity to GlyT1 in rat brain thalamus at 0.03 to 0.04 nM preincubated for 20 mins in binding buffer before compound addition measured after 30 mins by autoradiography in presence of GlyT1 inhibitor N-Me-SSR504734 relative to control; assay type: tissue-based; conditions: tested as the 125I-labelled form
T1 sequence (whole entry): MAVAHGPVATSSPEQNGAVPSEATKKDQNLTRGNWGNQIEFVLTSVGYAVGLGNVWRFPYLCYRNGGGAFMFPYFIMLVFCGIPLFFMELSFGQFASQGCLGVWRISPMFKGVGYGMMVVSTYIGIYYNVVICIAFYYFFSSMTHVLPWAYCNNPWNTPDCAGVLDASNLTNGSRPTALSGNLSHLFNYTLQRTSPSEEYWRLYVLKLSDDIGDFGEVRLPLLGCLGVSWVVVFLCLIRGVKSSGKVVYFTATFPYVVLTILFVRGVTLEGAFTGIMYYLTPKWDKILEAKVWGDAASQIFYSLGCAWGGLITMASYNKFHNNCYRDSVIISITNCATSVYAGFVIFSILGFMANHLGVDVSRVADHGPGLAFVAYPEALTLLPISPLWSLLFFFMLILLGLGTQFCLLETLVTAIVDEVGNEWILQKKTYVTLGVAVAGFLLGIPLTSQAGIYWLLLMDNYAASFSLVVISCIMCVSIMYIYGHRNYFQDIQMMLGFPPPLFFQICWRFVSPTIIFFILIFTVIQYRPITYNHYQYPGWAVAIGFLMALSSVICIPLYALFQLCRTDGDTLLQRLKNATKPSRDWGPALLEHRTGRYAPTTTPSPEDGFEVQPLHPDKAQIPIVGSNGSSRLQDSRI

Mus musculus [5] = test: In vivo binding affinity to GlyT1 in ddY mouse brain hippocampus at 33.3 kBq, iv after 30 mins in presence of N-Me-SSR504734 2 mg/kg, iv administered 15 mins prior to compound administration relative to control; assay type: functional, organism-based; set-up: dose 2 mg/kg; conditions: tested as the 125I-labelled form
Outline: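 Blocking study in male ddY mice (6 weeks, 30–35 g). The blocker (2 mg/kg in 30% DMSO/saline) was injected i.v. 15 min before about 33.3 kBq [125I]tracer i.v.; mice were killed at 30 or 60 min. Brains were divided into cortex, corpus callosum, hippocampus, thalamus, midbrain, medulla and cerebellum, weighed and gamma-counted as % dose/g. Values are mean ± SD, n = 5–6, compared to control by Kruskal–Wallis with Dunn's post-test.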

[6] = molecular target: T1, Sodium- and chloride-dependent glycine transporter 1 (Rattus norvegicus); test: Binding affinity to GlyT1 in rat brain medullary region at 0.03 to 0.04 nM preincubated for 20 mins in binding buffer before compound addition measured after 30 mins by autoradiography relative to control; assay type: tissue-based; conditions: tested as the 125I-labelled form
Outline: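 Rat brain sagittal sections (20 µm), 20 min preincubation at 25 °C in Tris-HCl pH 7.5 binding buffer, then [125I] tracer (100 kBq, 0.03–0.04 nM) for 30 min at 25 °C. Nonspecific binding taken with 10 µM unlabeled ligand. Imaging-plate read-out as (PSL−BG)/mm². Mean ± SD, n = 4–5 from at least three rats; Mann–Whitney U-test.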

Mus musculus [7] = test: In vivo binding affinity to GlyT1 in ddY mouse brain striatum at 33.3 kBq, iv after 30 mins in presence of SSR504734 2 mg/kg, iv administered 15 mins prior to compound administration relative to control; assay type: functional, organism-based; set-up: dose 2 mg/kg; conditions: tested as the 125I-labelled form
[8] = molecular target: T1, Sodium- and chloride-dependent glycine transporter 1 (Rattus norvegicus); test: Binding affinity to GlyT1 in rat brain medullary region at 0.03 to 0.04 nM preincubated for 20 mins in binding buffer before compound addition measured after 30 mins by autoradiography in presence of 0.01 mM GlyT1 inhibitor HPCP relative to control; assay type: tissue-based; conditions: tested as the 125I-labelled form
Outline: (§2)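 Rat brain sagittal sections (20 µm) preincubated 20 min at 25 °C in Tris-HCl buffer pH 7.5 (NaCl, KCl, MgCl2, CaCl2), then 30 min at 25 °C with [125I] tracer (100 kBq, 0.03–0.04 nM) plus competitor (10 µM; glycine 1 or 10 mM). Cold washes, imaging plate 3 days, ROI PSL minus background per mm². % control from ≥triplicate slices, three rats.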

[9] = molecular target: T1, Sodium- and chloride-dependent glycine transporter 1 (Rattus norvegicus); test: Binding affinity to GlyT1 in rat brain thalamus at 0.03 to 0.04 nM preincubated for 20 mins in binding buffer before compound addition measured after 30 mins by autoradiography in presence of 0.01 mM GlyT2 inhibitor ORG25543 relative to control; assay type: tissue-based; conditions: tested as the 125I-labelled form
[10] = molecular target: T1, Sodium- and chloride-dependent glycine transporter 1 (Rattus norvegicus); test: Binding affinity to GlyT1 in rat brain hippocampus at 0.03 to 0.04 nM preincubated for 20 mins in binding buffer before compound addition measured after 30 mins by autoradiography in presence of 0.01 mM GlyT1 inhibitor ALX5407 relative to control; assay type: tissue-based; conditions: tested as the 125I-labelled form; outline: as §2

SMILES	remaining at 1 h [1]	Drug uptake (Pancreas)	Drug uptake (Kidney)	Ratio (Nucleic Acid)	Drug uptake (Spleen)	Drug uptake (Liver)	Activity (Mus musculus [2])	Activity (Mus musculus [3])	Activity [4]	Activity (Mus musculus [5])	Activity [6]	Activity (Mus musculus [7])	Activity [8]	Activity [9]	Activity [10]
CN1CCCC[C@H]1[C@@H](NC(=O)c1cccc(C(F)(F)F)c1[125I])c1ccccc1	89%	1.18 % ID/g	10.71 % ID/g	0.38	3.41 % ID/g	14.74 % ID/g									
CN1CCCC[C@H]1[C@@H](NC(=O)c1cccc(C(F)(F)F)c1I)c1ccccc1							Active	Active	25.1%	Active	Active	inactive	20.5%	99.7%	63.2%

Reference: ChEMBL document CHEMBL1938298, “Synthesis and characterization of [¹²⁵I]2-iodo N-[(S)-{(S)-1-methylpiperidin-2-yl}(phenyl)methyl]3-trifluoromethyl-benzamide as novel imaging probe for glycine transporter 1” (Bioorg Med Chem, 2011)
